Reference: ChEMBL document CHEMBL1153847, “Synthesis and in vitro cytotoxic evaluation of novel 3,4,5-trimethoxyphenyl substituted beta-carboline derivatives” (Eur J Med Chem, 2009)
pIC50: −log10 of the molar value.

Legend:
Type in all cases: functional, cell-based
[1] = test system: HeLa; assay: Cytotoxicity against human HeLa cells by MTT assay
Outline: (§1)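 Cells grown in RPMI-1640 with 10% (v/v) fetal calf serum, penicillin and streptomycin, at 37 °C in humidified 5% CO2. Compounds dissolved as DMSO stocks, with final DMSO in the medium at 2% (v/v) or lower. Run in 96-well microtitre cultures with MTT staining, following a published procedure with slight modification.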

[2] = test system: Bel-7402; assay: Cytotoxicity against human Bel7402 cells by MTT assay; outline: as §1
[3] = test system: BGC-823; assay: Cytotoxicity against human BGC823 cells by MTT assay; outline: as §1
[4] = test system: HepG2; assay: Cytotoxicity against human HepG2 cells by MTT assay; outline: as §1
[5] = test system: MCF7; assay: Cytotoxicity against human MCF7 cells by MTT assay; outline: as §1

With `COc1cc(-c2nc(C(=O)O)cc3c4ccccc4n(C)c23)cc(OC)c1OC` the pIC50 [1] was < 4.00, the pIC50 [2] was < 4.00 and the pIC50 [3] was 4.04. For the same compound, the pIC50 [4] was < 4.00 and the pIC50 [5] was < 4.00.
In the case of `CCCCn1c2ccccc2c2cc(C(=O)O)nc(-c3cc(OC)c(OC)c(OC)c3)c21`, the pIC50 [1] was < 4.00, the pIC50 [2] was < 4.00 and the pIC50 [3] was 4.29. The pIC50 [4] was < 4.00 and the pIC50 [5] was < 4.00.
For `CCn1c2ccccc2c2cc(C(=O)NCCO)nc(-c3cc(OC)c(OC)c(OC)c3)c21`, the pIC50 [1] was < 4.00, the pIC50 [2] was < 4.00 and the pIC50 [3] was 4.13. For the same compound, the pIC50 [4] was < 4.00 and the pIC50 [5] was 4.27.
In the case of `CCCCn1c2ccccc2c2cc(C(=O)NCCO)nc(-c3cc(OC)c(OC)c(OC)c3)c21`, the pIC50 [1] was < 4.00, the pIC50 [2] was < 4.00 and the pIC50 [3] was 4.43. It also gave a pIC50 [4] of 4.06 and a pIC50 [5] of 4.50.
`COc1cc(-c2nc(CO)cc3c4ccccc4n(C)c23)cc(OC)c1OC` was tested, and the pIC50 [1] was < 4.00, the pIC50 [2] was < 4.00 and the pIC50 [3] was < 4.00. For the same compound, the pIC50 [4] was < 4.00 and the pIC50 [5] was < 4.00.
`CCn1c2ccccc2c2cc(C=O)nc(-c3cc(OC)c(OC)c(OC)c3)c21` was tested, and the pIC50 [1] was < 4.00, the pIC50 [2] was < 4.00 and the pIC50 [3] was < 4.00. The pIC50 [4] was < 4.00 and the pIC50 [5] was < 4.00.
With `COc1cc(-c2nc(C=O)cc3c4ccccc4n(CCCc4ccccc4)c23)cc(OC)c1OC` the pIC50 [1] was < 4.00, the pIC50 [2] was < 4.00 and the pIC50 [3] was < 4.00. For the same compound, the pIC50 [4] was < 4.00 and the pIC50 [5] was < 4.00.
Work on `COc1cc(-c2nccc3c2[nH]c2ccccc23)cc(OC)c1OC` yielded a pIC50 [1] of 4.71, a pIC50 [2] of 4.36 and a pIC50 [3] of 4.37. For the same compound, the pIC50 [4] was 4.20 and the pIC50 [5] was 4.50.
`COc1cc(-c2nccc3c4ccccc4n(C)c23)cc(OC)c1OC` gave a pIC50 [1] of 4.14, a pIC50 [2] of 4.04 and a pIC50 [3] of 4.36. For the same compound, the pIC50 [4] was 4.06 and the pIC50 [5] was 4.13.
`CCn1c2ccccc2c2ccnc(-c3cc(OC)c(OC)c(OC)c3)c21` showed a pIC50 [1] of 4.29, a pIC50 [2] of 4.36 and a pIC50 [3] of 4.45. For the same compound, the pIC50 [4] was < 4.00 and the pIC50 [5] was 4.14.
With `CCCCn1c2ccccc2c2ccnc(-c3cc(OC)c(OC)c(OC)c3)c21` the pIC50 [1] was 4.35, the pIC50 [2] was 4.37 and the pIC50 [3] was 4.56. It also gave a pIC50 [4] of 4.28 and a pIC50 [5] of 4.29.
For `CCn1c2ccccc2c2cc(CO)nc(-c3cc(OC)c(OC)c(OC)c3)c21`, the pIC50 [1] was < 4.00, the pIC50 [2] was < 4.00 and the pIC50 [3] was < 4.00. For the same compound, the pIC50 [4] was < 4.00 and the pIC50 [5] was < 4.00.
`CCOC(=O)c1cc2c([nH]c3ccccc32)c(-c2cc(OC)c(OC)c(OC)c2)n1` was tested, and the pIC50 [1] was < 4.00, the pIC50 [2] was < 4.00 and the pIC50 [3] was 4.02. The pIC50 [4] was < 4.00 and the pIC50 [5] was 4.03.
In the case of `CCOC(=O)c1cc2c3ccccc3n(C)c2c(-c2cc(OC)c(OC)c(OC)c2)n1`, the pIC50 [1] was < 4.00, the pIC50 [2] was < 4.00 and the pIC50 [3] was 4.25. The pIC50 [4] was < 4.00 and the pIC50 [5] was < 4.00.
For `CCCCn1c2ccccc2c2cc(C(=O)OCC)nc(-c3cc(OC)c(OC)c(OC)c3)c21`, the pIC50 [1] was < 4.00, the pIC50 [2] was < 4.00 and the pIC50 [3] was 4.56. For the same compound, the pIC50 [4] was < 4.00 and the pIC50 [5] was 4.36.
`CCOC(=O)c1cc2c3ccccc3n(CCCc3ccccc3)c2c(-c2cc(OC)c(OC)c(OC)c2)n1` was tested, and the pIC50 [1] was < 4.00, the pIC50 [2] was < 4.00 and the pIC50 [3] was 4.02. For the same compound, the pIC50 [4] was < 4.00 and the pIC50 [5] was < 4.00.
In the case of `COc1cc(-c2nc(CO)cc3c4ccccc4n(CCCc4ccccc4)c23)cc(OC)c1OC`, the pIC50 [1] was < 4.00, the pIC50 [2] was < 4.00 and the pIC50 [3] was < 4.00. For the same compound, the pIC50 [4] was < 4.00 and the pIC50 [5] was < 4.00.
`COc1cc(-c2nc(C(=O)NCCO)cc3c4ccccc4n(C)c23)cc(OC)c1OC` was tested, and the pIC50 [1] was < 4.00, the pIC50 [2] was < 4.00 and the pIC50 [3] was 4.04. The pIC50 [4] was < 4.00 and the pIC50 [5] was 4.02.
In the case of `CCn1c2ccccc2c2cc(C(=O)O)nc(-c3cc(OC)c(OC)c(OC)c3)c21`, the pIC50 [1] was < 4.00, the pIC50 [2] was 4.21 and the pIC50 [3] was 4.18. The pIC50 [4] was < 4.00 and the pIC50 [5] was < 4.00.
For `CCOC(=O)c1cc2c3ccccc3n(CC)c2c(-c2cc(OC)c(OC)c(OC)c2)n1`, the pIC50 [1] was < 4.00, the pIC50 [2] was < 4.00 and the pIC50 [3] was 4.27. For the same compound, the pIC50 [4] was < 4.00 and the pIC50 [5] was < 4.00.
`CCCCn1c2ccccc2c2cc(CO)nc(-c3cc(OC)c(OC)c(OC)c3)c21` was tested, and the pIC50 [1] was < 4.00, the pIC50 [2] was < 4.00 and the pIC50 [3] was < 4.00. For the same compound, the pIC50 [4] was < 4.00 and the pIC50 [5] was < 4.00.
`COc1cc(-c2nc(C=O)cc3c4ccccc4n(C)c23)cc(OC)c1OC` was tested, and the pIC50 [1] was < 4.00, the pIC50 [2] was < 4.00 and the pIC50 [3] was < 4.00. The pIC50 [4] was < 4.00 and the pIC50 [5] was < 4.00.
In the case of `CCCCn1c2ccccc2c2cc(C=O)nc(-c3cc(OC)c(OC)c(OC)c3)c21`, the pIC50 [1] was < 4.00, the pIC50 [2] was < 4.00 and the pIC50 [3] was < 4.00. For the same compound, the pIC50 [4] was < 4.00 and the pIC50 [5] was < 4.00.
Work on `COc1ccc2c(c1)[nH]c1c(C)nccc12` [HARMINE] yielded a pIC50 [1] of 4.22, a pIC50 [2] of 4.27 and a pIC50 [3] of 4.17. For the same compound, the pIC50 [4] was 4.34 and the pIC50 [5] was 4.14.
